Data taken from ChEMBL document CHEMBL3286182, “4-aminoquinolone piperidine amides: noncovalent inhibitors of DprE1 with long residence time and potent antimycobacterial activity” (J Med Chem, 2014).
Values after ≈ are worked out from the molar mass of the structure shown. Active and inactive are the calls of the source. No cut-off for these calls is given here.

How the values were obtained:
[1] = Inhibition of Mycobacterium smegmatis recombinant DprE1 using farnesylphosphoryl-beta-D-ribofuranose as substrate assessed as conversion of amplex red to resorufin after 30 mins; design: species or system Mycolicibacterium smegmatis
Summary of the method: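 Msm DprE1 (thioredoxin-6His fusion of Msm Rv3790) at 75 nM, preincubated 30 min with 10 μM FAD. Buffer: 50 mM glycylglycine pH 8.5, 200 mM potassium glutamate, 0.002% Brij-35, 2% DMSO, 25 °C. Started with 300 μM farnesylphosphoryl-β-D-ribofuranose, 0.01 mg/mL HRP and 50 μM Amplex Red.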

[2] = tested on: Mycobacterium tuberculosis; assay: Antimycobacterial activity against Mycobacterium tuberculosis H37Rv after 5 days by standard microdilution method; format: functional; details: 120 h
[3] = tested on: Mycobacterium tuberculosis; assay: Antimycobacterial activity against Mycobacterium tuberculosis H37Rv under hypoxic condition after 6 days by resazurin assay; format: functional
[4] = tested on: Mycolicibacterium smegmatis; assay: Antimicrobial activity against Mycobacterium smegmatis ATCC 607 at 100 uM; format: functional, organism-based
Staphylococcus aureus = assay: Antimicrobial activity against Staphylococcus aureus ARC517 at 100 uM; format: functional, organism-based
Summary of the method: (§1)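 Nonmycobacterial panel of Candida albicans, Gram-negative and Gram-positive pathogens.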

Pseudomonas aeruginosa [5] = assay: Antimicrobial activity against Pseudomonas aeruginosa ARC545 at 100 uM; format: functional, organism-based; summary of the method: as §1
Candida albicans = assay: Antimicrobial activity against Candida albicans ARC527 at 100 uM; format: functional, organism-based; summary of the method: as §1
Streptococcus pneumoniae = assay: Antimicrobial activity against Streptococcus pneumoniae ARC548 at 100 uM; format: functional, organism-based; summary of the method: as §1
Escherichia coli [6] = assay: Antimicrobial activity against Escherichia coli ARC524 at 100 uM; format: functional, organism-based; summary of the method: as §1
Klebsiella pneumoniae = assay: Antimicrobial activity against Klebsiella pneumoniae ARC1865 at 100 uM; format: functional, organism-based; summary of the method: as §1
[7] = tested on: Mycolicibacterium smegmatis; assay: Antimicrobial activity against Mycobacterium smegmatis mc2155 at 100 uM; format: functional, organism-based; details: str. MC2 155
Haemophilus influenzae [8] = assay: Antimicrobial activity against Haemophilus influenzae ARC158 at 100 uM; format: functional, organism-based; summary of the method: as §1
Escherichia coli [9] = assay: Antimicrobial activity against Escherichia coli ARC523 at 100 uM; format: functional, organism-based; summary of the method: as §1
Pseudomonas aeruginosa [10] = assay: Antimicrobial activity against Pseudomonas aeruginosa ARC546 at 100 uM; format: functional, organism-based; summary of the method: as §1
Haemophilus influenzae [11] = assay: Antimicrobial activity against Haemophilus influenzae ARC446 at 100 uM; format: functional, organism-based; summary of the method: as §1

| Compound | IC50 [1] [nM] | MIC [2] [µM] | Activity [3] | Activity [4] | Activity (Staphylococcus aureus) | Activity (Pseudomonas aeruginosa [5]) | Activity (Candida albicans) | Activity (Streptococcus pneumoniae) | Activity (Escherichia coli [6]) | Activity (Klebsiella pneumoniae) | Activity [7] | Activity (Haemophilus influenzae [8]) | Activity (Escherichia coli [9]) | Activity (Pseudomonas aeruginosa [10]) | Activity (Haemophilus influenzae [11]) |
| --- | --- | --- | --- | --- | --- | --- | --- | --- | --- | --- | --- | --- | --- | --- | --- |
| Cn1ncc(C(=O)N2CCC(Nc3cnnc4ccccc34)CC2)c1Cl | > 10000 | > 200 | – | – | – | – | – | – | – | – | – | – | – | – | – |
| Cn1ncc(C(=O)N2[C@@H]3CC[C@H]2C[C@H](Nc2cc(=O)[nH]c4ccc(F)cc24)C3)c1Cl | 43000 | > 200 | – | – | – | – | – | – | – | – | – | – | – | – | – |
| Cn1ncc(C(=O)N2CCC(Nc3cc(=O)[nH]c4c(F)cccc34)CC2)c1Cl | 11 | 3.1 (≈ 1.25 µg/mL) | inactive | inactive | inactive | inactive | inactive | inactive | inactive | inactive | inactive | inactive | inactive | inactive | inactive |
| Cn1ncc(C(=O)N2CCC(Nc3cc(=O)[nH]c4c(F)c(F)ccc34)CC2)c1Cl | 9 | 1.6 (≈ 0.675 µg/mL) | inactive | inactive | inactive | inactive | inactive | inactive | inactive | inactive | inactive | inactive | inactive | inactive | inactive |
| CN(c1cc(=O)[nH]c2ccccc12)C1CCN(C(=O)c2cnn(C)c2Cl)CC1 | 18000 | > 250 | inactive | inactive | inactive | inactive | inactive | inactive | inactive | inactive | inactive | inactive | inactive | inactive | inactive |
| Cn1ncc(C(=O)N2CCC(Nc3cc(=O)[nH]c4ccc(F)cc34)CC2)c1C(F)(F)F | 21 | 6.2 (≈ 2.71 µg/mL) | inactive | inactive | inactive | inactive | inactive | inactive | inactive | inactive | inactive | inactive | inactive | inactive | inactive |
| Cc1onc(C(=O)N2CCC(Nc3cc(=O)[nH]c4cc(F)c(F)cc34)CC2)c1C | 18 | 0.2 (≈ 0.0805 µg/mL) | inactive | inactive | inactive | inactive | inactive | inactive | inactive | inactive | inactive | inactive | inactive | inactive | inactive |
| Cn1ncc(C(=O)N2CCC(Nc3cc(=O)n(C)c4cc(F)c(F)cc34)CC2)c1Cl | 20 | 3.1 (≈ 1.35 µg/mL) | inactive | inactive | inactive | inactive | inactive | inactive | inactive | inactive | inactive | inactive | inactive | inactive | inactive |
| Cc1c(C(=O)N2CCC(Nc3cc(=O)[nH]c4ccc(F)cc34)CC2)nnn1C | 11 | 3.5 (≈ 1.35 µg/mL) | inactive | inactive | inactive | inactive | inactive | inactive | inactive | inactive | inactive | inactive | inactive | inactive | inactive |
| CCn1c(=O)cc(NC2CCN(C(=O)c3cnn(C)c3Cl)CC2)c2ccccc21 | > 100000 | > 100 | inactive | inactive | inactive | inactive | inactive | inactive | inactive | inactive | inactive | inactive | inactive | inactive | inactive |
| Cc1onc(C(=O)N2[C@@H]3CC[C@H]2C[C@@H](Nc2cc(=O)[nH]c4cc(F)c(F)cc24)C3)c1C | 7 | 0.06 (≈ 0.0257 µg/mL) | – | – | – | – | – | – | – | – | – | – | – | – | – |
| Cn1ncc(C(=O)N2CCC(Nc3cc(-c4ccccc4)[nH]c(=O)c3)CC2)c1Cl | 3000 | 50 (≈ 20.6 µg/mL) | – | – | – | – | – | – | – | – | – | – | – | – | – |
| Cc1c(C(=O)N2CCC(Nc3cc(=O)[nH]c4ccccc34)CC2)cnn1C | 210 | 6.2 (≈ 2.27 µg/mL) | inactive | inactive | inactive | inactive | inactive | inactive | inactive | inactive | inactive | inactive | inactive | inactive | inactive |
| Cn1ncc(C(=O)N2[C@@H]3CC[C@H]2C[C@@H](Nc2cc(=O)n(C)c4cc(F)c(F)cc24)C3)c1Cl | 8 | 0.12 (≈ 0.0554 µg/mL) | – | – | – | – | – | – | – | – | – | – | – | – | – |
| Cn1ncc(C(=O)N2[C@@H]3CC[C@H]2C[C@@H](Nc2cc(-c4ccccc4)[nH]c(=O)c2)C3)c1Cl | 53 | 1.6 (≈ 0.701 µg/mL) | – | – | – | – | – | – | – | – | – | – | – | – | – |
| Cn1ncc(C(=O)N2CC(Nc3cc(=O)[nH]c4ccccc34)C2)c1Cl | 1800 | 50 (≈ 17.9 µg/mL) | – | – | – | – | – | – | – | – | – | – | – | – | – |
| COc1cc(NC2CCN(C(=O)c3cnn(C)c3Cl)CC2)c2ccccc2n1 | 78000 | > 200 | – | – | – | – | – | – | – | – | – | – | – | – | – |
| Cn1ncc(C(=O)N2[C@@H]3CC[C@H]2C[C@@H](Nc2cc(=O)[nH]c4cc(F)c(F)cc24)C3)c1Cl | 9 | 0.06 (≈ 0.0269 µg/mL) | – | – | – | – | – | – | – | – | – | – | – | – | – |
| C[C@H]1C[C@@H](Nc2cc(=O)[nH]c3ccccc23)CCN1C(=O)c1cnn(C)c1Cl | > 10000 | > 200 | – | – | – | – | – | – | – | – | – | – | – | – | – |
| Cn1ncc(C(=O)N2CCC(Nc3n[nH]c4ccc(F)cc34)CC2)c1Cl | 113 | > 100 | – | – | – | – | – | – | – | – | – | – | – | – | – |
| Cn1ncc(C(=O)N2[C@@H]3CC[C@H]2C[C@@H](Nc2cc(=O)n(C)c4ccc(F)cc24)C3)c1Cl | 12 | 0.25 (≈ 0.111 µg/mL) | – | – | – | – | – | – | – | – | – | – | – | – | – |
| Cn1ncc(C(=O)N2CCC(Nc3cc(=O)[nH]c4ccccc34)C2)c1Cl (stereo not drawn) | 4700 | > 200 | – | – | – | – | – | – | – | – | – | – | – | – | – |
| C[C@H]1C[C@H](Nc2cc(=O)[nH]c3ccccc23)CCN1C(=O)c1cnn(C)c1Cl | 26 | 12.5 (≈ 5 µg/mL) | – | – | – | – | – | – | – | – | – | – | – | – | – |
